Data: ChEMBL document CHEMBL1157987, “Acylated flavonol glycosides from leaves of Stenochlaena palustris” (1999)
In brackets after ≈: the same amount, converted by molar mass.

How the values were obtained:
Type in all cases: functional
[1] = system: Staphylococcus epidermidis; experiment: Antibacterial activity against Staphylococcus epidermidis ATCC 12228 after 20 hrs by MTT assay; details: ATCC 12228, 20 h
Procedure, shortened: (§1)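 Overnight cultures in nutrient broth at 37 °C, diluted to ca. 10⁵ cells/mL in fresh medium. Compounds from 1 mg/mL MeOH stocks dried in wells, redissolved in DMSO plus broth and culture, then twofold serial dilutions in bacterial suspension. Plates held 20 h at 37 °C in moist atmosphere; 0.25% aqueous MTT added, 4 h further incubation; living bacteria seen as violet turbidity.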

Bacillus cereus = experiment: Antibacterial activity against Bacillus cereus ATCC 10702 after 20 hrs by MTT assay; details: ATCC 10702, 20 h; procedure, shortened: as §1
Staphylococcus aureus = experiment: Antibacterial activity against Staphylococcus aureus ATCC 25923 after 20 hrs by MTT assay; details: ATCC 25923, 20 h; procedure, shortened: as §1
Micrococcus luteus = experiment: Antibacterial activity against Micrococcus luteus ATCC 9341 after 20 hrs by MTT assay; details: ATCC 9341, 20 h; procedure, shortened: as §1

Compound | MIC [1] [µg/mL] | MIC (Bacillus cereus) [µg/mL] | MIC (Staphylococcus aureus) [µg/mL] | MIC (Micrococcus luteus) [µg/mL]
O=C(/C=C/c1ccc(O)cc1)OC[C@H]1O[C@@H](Oc2c(-c3ccc(O)cc3)oc3cc(O)cc(O)c3c2=O)[C@H](O)[C@@H](OC(=O)/C=C/c2ccc(O)cc2)[C@@H]1O | > 256 | > 256 | > 256 | > 256
O=C(/C=C/c1ccc(O)cc1)O[C@@H]1[C@@H](O)[C@H](Oc2c(-c3ccc(O)cc3)oc3cc(O)cc(O)c3c2=O)O[C@H](CO)[C@H]1O | > 256 | > 256 | > 256 | > 256
COc1cc(/C=C/C(=O)OC[C@H]2O[C@@H](Oc3c(-c4ccc(O)cc4)oc4cc(O)cc(O)c4c3=O)[C@H](O)[C@@H](OC(=O)/C=C/c3ccc(O)cc3)[C@@H]2O)ccc1O | > 256 | > 256 | > 256 | > 256
O=C(N[C@H](CO)[C@H](O)c1ccc([N+](=O)[O-])cc1)C(Cl)Cl [CHLORAMPHENICOL] | 4 (≈ 12.4 µM) | 2 (≈ 6.19 µM) | 4 (≈ 12.4 µM) | 2 (≈ 6.19 µM)
COc1cc(C(O)C(CO)Oc2ccc(/C=C/C(=O)OC[C@H]3O[C@@H](Oc4c(-c5ccc(O)cc5)oc5cc(O)cc(O)c5c4=O)[C@H](O)[C@@H](OC(=O)/C=C/c4ccc(O)cc4)[C@@H]3O)cc2OC)ccc1O (some centres not stated) [STENOPALUSTROSIDE E] | > 256 | > 256 | > 256 | > 256
O=C(/C=C/c1ccc(O)cc1)OC[C@H]1O[C@@H](Oc2c(-c3ccc(O)cc3)oc3cc(O)cc(O)c3c2=O)[C@H](O)[C@@H](O)[C@@H]1O [TILIROSIDE] | > 256 | > 256 | > 256 | > 256

Continued, values first:

MIC [1] [µg/mL] | MIC (Bacillus cereus) [µg/mL] | MIC (Staphylococcus aureus) [µg/mL] | MIC (Micrococcus luteus) [µg/mL] | Compound
2 (≈ 2.7 µM) | 4 (≈ 5.4 µM) | 16 (≈ 21.6 µM) | 8 (≈ 10.8 µM) | O=C(/C=C\c1ccc(O)cc1)OC[C@H]1O[C@@H](Oc2c(-c3ccc(O)cc3)oc3cc(O)cc(O)c3c2=O)[C@H](O)[C@@H](OC(=O)/C=C\c2ccc(O)cc2)[C@@H]1O [STENOPALUSTROSIDE A]
64 (≈ 83 µM) | 8 (≈ 10.4 µM) | 32 (≈ 41.5 µM) | 16 (≈ 20.8 µM) | COc1cc(/C=C/C(=O)OC[C@H]2O[C@@H](Oc3c(-c4ccc(O)cc4)oc4cc(O)cc(O)c4c3=O)[C@H](O)[C@@H](OC(=O)/C=C\c3ccc(O)cc3)[C@@H]2O)ccc1O [STENOPALUSTROSIDE B]
